GPR7 antag = antagonists of human GPR7 (neuropeptides B/W receptor 1); inhibition, % at 4.4 µM; hit rate 1.1% among 290,000; GPR7-expressing cells, fluorescence antagonist assay; in the data active means inhibition above about 16%, passing the limit was not always enough;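 further: cells stimulated with the agonist NPW; 0% = agonist with vehicle and 100% = vehicle without agonist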
TAAR1 antag = human TAAR1 antagonism; Q96RJ0; CHO RD-HGA16 TAAR1, Fluo-8 calcium fluorescence, antagonist; AID 624466; inhibition, % at 3 µM; hit rate 1.5% among 360,000;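 active means inhibition above a per-plate cutoff, the mean inhibition of test compounds on that plate plus 3 SD, cut at about 49% in these data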;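 further: 0% = DMSO plus EC80 beta-PEA response and 100% = DMSO alone without agonist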
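Material: CHO RD-HGA16 cells bearing hTAAR1; compound dosing: one-point dosing, 3 µM nominal final; schedule: dye loading 75 min at 37 °C, then 30 min room temperature; measured by: calcium fluorescence with Fluo-8; control set: vehicle and agonist controls; replication: n of 1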
OX1R antag-1 = human HCRTR1 antagonism; CHO/OX1R cells, Fluo-8 calcium fluorescence, orexin A; inhibition, % at 5 µM; hit rate 0.43% among 330,000; AID 434989;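 active means inhibition above its plate's threshold, mean inhibition of all tested compounds on the plate plus 3 SD, cut at about 37% in these data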;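 further: 0% = orexin A challenge wells and 100% = SB-334867-A antagonist wells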
Target sequence (O43613 whole entry, looked up): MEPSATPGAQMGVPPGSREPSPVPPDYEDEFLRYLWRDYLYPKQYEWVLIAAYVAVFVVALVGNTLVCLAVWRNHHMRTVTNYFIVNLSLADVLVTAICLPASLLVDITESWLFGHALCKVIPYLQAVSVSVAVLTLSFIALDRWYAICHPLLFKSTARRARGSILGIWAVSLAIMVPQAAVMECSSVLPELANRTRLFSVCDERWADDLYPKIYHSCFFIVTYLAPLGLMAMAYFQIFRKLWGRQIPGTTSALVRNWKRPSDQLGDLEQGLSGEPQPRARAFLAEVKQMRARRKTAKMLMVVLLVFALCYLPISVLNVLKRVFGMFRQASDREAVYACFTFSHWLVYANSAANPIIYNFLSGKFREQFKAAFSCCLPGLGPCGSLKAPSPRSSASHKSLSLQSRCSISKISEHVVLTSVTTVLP
CHO parental Ca = counter-screen: ATP calcium response change in parental CHO cells; parental CHO-K1, ATP-induced calcium, Fluo-8 fluorescence; inhibition, % at 5.6 µM; hit rate 0.63% among 330,000;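 active means inhibition above that plate's mean sample inhibition plus 3 SD, cut at about 26% in these data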;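 further: 0% = ATP-challenged DMSO wells and 100% = DMSO wells without ATP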
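Material: Parental CHO cells | Reagent: ATP | Compound dosing: Single nominal dose of 5.6 µM per compound | Detection: Intracellular calcium via Fluo-8 no-wash fluorescent dye | Read-out: % inhibition of ATP-induced calcium mobilization | Benchmarks: Low control ATP plus DMSO, high control DMSO only | Replicates: Singlicate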
TAAR1 agonist = agonists of human TAAR1 | CHO RD-HGA16 TAAR1, Fluo-8 calcium fluorescence; vehicle wells 0%, saturating PEA agonist 100% | hit rate 0.99% among 360,000 | Q96RJ0 | activation, % at 3 µM | AID 624467;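 active means activation above the mean activation of all test compounds in the run plus 3 SD, cut at about 38% in these data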
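Test system: RD-HGA16 (CHO) cells co-expressing Gα16 and hTAAR1; dosing: one-point dosing at 3 µM (nominal); timing: 17-24 h seeding, 75 min 37 °C dye, 30 min RT; signal: kinetic Fluo-8 calcium fluorescence; read-out basis: % activation relative to PEA EC100 response; controls: DMSO and PEA EC100; replicates: n 1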
OX1R antag-2 = antagonists of human orexin 1 receptor (OX1R) | O43613 | OX1R-expressing cells, FRET antagonist read-out | inhibition, % at 6.6 µM | hit rate 1.8% among 330,000; in the data active means inhibition mostly above about 38%, no sharp cut-off; inactive means mostly below about 40%;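 further: 0% = agonist challenge alone and 100% = reference antagonist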
OX1R Ca confirm = OX1R (human) antagonism, confirmed. shares compounds with OX1R antag-1. CHO/OX1R cells, orexin A calcium Fluo-8 fluorescence. inhibition, % at 5 µM. hit rate 38% among 1,100; in the data active means inhibition above about 29%;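 further: 0% = agonist challenge alone and 100% = reference antagonist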
CHO Ca triplic = counter-screen: parental CHO calcium response change, triplicate; inhibition, % at 5.6 µM; parental CHO-K1, ATP-induced calcium, Fluo-8 fluorescence; hit rate 9.3% among 1,100; shares compounds with OX1R antag-1;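 active means inhibition above a per-plate limit, the mean inhibition of that plate's test compounds plus 3 SD, cut at about 25% in these data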;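 further: 0% = ATP challenge with DMSO and 100% = DMSO without ATP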
OX1R HTRF confirm = OX1R (human) antagonism, HTRF confirmed; inhibition, % at 6.6 µM; shares compounds with OX1R antag-2; hit rate 49% among 1,800; OX1R-expressing cells, HTRF antagonist assay; AID 492964; in the data active means inhibition above about 55%;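 further: CHO cells expressing OX1R stimulated with orexin A at about EC80; 0% = agonist challenge alone and 100% = reference antagonist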
CHO-K1 HTRF = counter-screen: parental CHO-K1 HTRF response. shares compounds with OX1R antag-2. parental CHO-K1 cells, HTRF counterscreen. inhibition, % at 6.6 µM. hit rate 48% among 1,800; in the data active means inhibition above about 17%;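 further: 0% = agonist challenge with vehicle and 100% = vehicle alone without agonist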
Numbers without * were called inactive; x = no result shown. Sampled rows, rich in hits. Any-hit rate of the full collection: about 4.6%.

SMILES	GPR7 antag	TAAR1 antag	OX1R antag-1	CHO parental Ca	TAAR1 agonist	OX1R antag-2	OX1R Ca confirm	CHO Ca triplic	others
COC(=O)c1cnc(N2CCCN(S(=O)(=O)c3ccc(C(F)(F)F)cc3)CC2)nc1C(F)(F)F	-20	-3	-18	-18	2	0	x	x
COc1cccc(C(=O)N=c2sc3cc(S(C)(=O)=O)ccc3n2C)c1	-5	12	30	6	8	56	20	6
COc1cccc(C(=O)NCC2CCCN2S(=O)(=O)c2ccccc2)c1 (stereo not drawn)	x	0	40	-30	5	49*	13	-18	OX1R HTRF confirm=63*;CHO-K1 HTRF=-6
COc1ccc(C(C)NC(=S)NCc2ccc(F)cc2)cc1 (stereo not drawn)	1	9	-3	-7	9	-2	x	x
O=C(c1ccccc1)N1CCN(c2nc3ccc([N+](=O)[O-])cc3s2)CC1	-11	5	23	24	6	31	27	22
CSc1nc2ccc3nc(NC(=O)c4ccccc4)sc3c2s1	-7	-12	46*	-15	2	84*	79*	-13	OX1R HTRF confirm=95*;CHO-K1 HTRF=11
Cn1c2ccccc2c(=O)c2cc(C#Cc3cccc(N)c3)ccc21	x	x	55*	-11	x	92*	40*	6	OX1R HTRF confirm=88*;CHO-K1 HTRF=13
C=CCn1c(SCc2nc3sc4c(c3c(=O)[nH]2)CCCC4)nc2ccccc2c1=O	4	-3	-28	-21	0	6	x	x
NC(=O)c1ccccc1OCc1cccc2ccccc12	6	-3	-12	-17	3	13	x	x
Cc1ccc(Cl)cc1NC(=O)Cn1nc(-c2cccs2)ccc1=O	10	7	58*	6	4	98*	24	-7	OX1R HTRF confirm=61*;CHO-K1 HTRF=4
N#C/C(=C\Nc1ccc2c(c1)OCCO2)c1nc2ccccc2[nH]1	-29	12	28	-10	7	91*	12	-11	OX1R HTRF confirm=74*;CHO-K1 HTRF=10
O=C(C[C@@H]1CC[C@@H]2[C@H](COC[C@H](O)CN2Cc2cccc(C(F)(F)F)c2)O1)NCc1ccc(Cl)cc1	x	40	x	x	8	x	x	x
CCOC(=O)N1CCN(C(=O)c2ccc3c(c2)NC(=O)C(N2CCOCC2)S3)CC1 (stereo not drawn)	-8	-5	28	6	7	9	4	-1
Cc1cc(NC(=O)C2CC2)ncc1NC(=O)c1ccccn1	-6	-9	-14	0	6	2	x	x
Cc1cc(SCC(=O)c2ccc3c(c2)OCO3)nc2ccccc12	7	-4	36	-21	6	59*	11	-9	OX1R HTRF confirm=87*;CHO-K1 HTRF=-2
COc1cccc(NC(=O)c2cc(=O)c3ccccc3o2)c1	10	4	-23	-8	3	7	x	x
Cc1ccc(N(CC(=O)NCCc2ccc(Cl)cc2)S(=O)(=O)c2c(C)noc2C)cc1	-1	0	34	-32	-1	49*	60*	-16	OX1R HTRF confirm=86*;CHO-K1 HTRF=3
COC(=O)CNC(=O)C(NC(=O)OCc1ccccc1)C(C)C (stereo not drawn)	1	3	25	12	1	9	-44	1
COc1ccc(F)cc1S(=O)(=O)Nc1cccc(C(=O)O)c1	0	-15	10	3	0	9	x	x
COc1ccc(CNC(=O)Nc2nc(C(N)CCc3ccccc3)cs2)cc1 (stereo not drawn)	x	31	x	x	21	x	x	x
O=C(COC(=O)c1cc([N+](=O)[O-])ccc1Cl)NCCc1ccccc1	x	3	-18	-6	14	17	x	x
CC(=O)c1nnn(-c2cccc([N+](=O)[O-])c2)c1C	0	-2	-16	-3	2	30	x	x
CCOC(Cn1cc([N+](=O)[O-])c(=O)[nH]c1=O)OCC	x	-11	x	x	1	x	x	x
COc1ccccc1NC(=O)Nc1ccc(-n2ccc(C(F)(F)F)n2)cc1	-4	-22	34	-3	3	7	5	4
CCOc1ccc(N(C(=O)c2snc(C(N)=O)c2N)C(CC)C(=O)NC2CCCC2)cc1 (stereo not drawn)	-8	-2	1	-6	-4	7	x	x
SMILES	GPR7 antag	TAAR1 antag	OX1R antag-1	CHO parental Ca	TAAR1 agonist	OX1R antag-2	OX1R Ca confirm	CHO Ca triplic	others
COc1cccc(CNS(=O)(=O)c2ccc3c(c2)CCN3C(=O)C2CC2)c1	-1	17	-7	-8	8	19	x	x
Cc1cc(NS(=O)(=O)c2ccc(NC(=O)CN3C(=O)NC(C)(c4ccccc4)C3=O)cc2)nc(C)n1 (stereo not drawn)	x	-12	26	-4	2	21	4	1
COc1ccc(S(=O)(=O)Nc2ccc(S(=O)(=O)N3CCCCC3)cc2)cc1	-8	1	31	22	16	17	15	-1
CC(=O)NC(Cc1c[nH]c2ccccc12)C(=O)N/N=C/c1ccccc1 (stereo not drawn)	-11	-12	64*	2	6	73*	36*	-1	OX1R HTRF confirm=72*;CHO-K1 HTRF=0
Cc1csc2ncnc(N3CCN(C(=S)Nc4ccc(C(F)(F)F)cc4)CC3)c12	-10	-41	49*	0	1	45	22	45*
Cc1ccc(NC2CCCN(C(=O)c3cccc(-c4ncc[nH]4)c3)C2)cc1C (stereo not drawn)	-5	-8	32	-20	2	93*	65*	-15	OX1R HTRF confirm=92*;CHO-K1 HTRF=4
CCOC(=O)CNC(=O)CSc1ncnc2c1cnn2-c1ccc(Cl)cc1	-2	-10	-19	-4	14	18	x	x
N#C/C(=N\Nc1cccc([N+](=O)[O-])c1)C(=O)c1ccc(Br)cc1	-9	33	42*	26	3	94*	21	50*	OX1R HTRF confirm=39;CHO-K1 HTRF=19*
CCn1c(COc2ccc(=O)n(-c3ccccc3)n2)nnc1SCc1ccccc1C	1	11	-33	-17	8	7	x	x
COc1ccc(C(=O)CCC(=O)NC2=NCCS2)cc1	0	-26	-1	0	1	15	x	x
CCCCc1c(-c2ccccc2OC)ncn1CCc1cccc(OC)c1	x	17	x	x	25	x	x	x
Cc1nc(-c2coc3cc(O)c(C)cc3c2=O)cs1	-8	13	33	-5	-2	86*	28	-14	OX1R HTRF confirm=89*;CHO-K1 HTRF=-3

From PubChem
